From ChEMBL document CHEMBL2163334, “Discovery of highly potent and selective pan-Aurora kinase inhibitors with enhanced in vivo antitumor therapeutic index” (J Med Chem, 2012)

Key:
Aurora kinase A = molecular target: T1, Aurora kinase A (Homo sapiens, UniProt O14965); assay: Binding affinity to Aurora kinase A catalytic domain by competition binding assay
T1 sequence (O14965 whole entry): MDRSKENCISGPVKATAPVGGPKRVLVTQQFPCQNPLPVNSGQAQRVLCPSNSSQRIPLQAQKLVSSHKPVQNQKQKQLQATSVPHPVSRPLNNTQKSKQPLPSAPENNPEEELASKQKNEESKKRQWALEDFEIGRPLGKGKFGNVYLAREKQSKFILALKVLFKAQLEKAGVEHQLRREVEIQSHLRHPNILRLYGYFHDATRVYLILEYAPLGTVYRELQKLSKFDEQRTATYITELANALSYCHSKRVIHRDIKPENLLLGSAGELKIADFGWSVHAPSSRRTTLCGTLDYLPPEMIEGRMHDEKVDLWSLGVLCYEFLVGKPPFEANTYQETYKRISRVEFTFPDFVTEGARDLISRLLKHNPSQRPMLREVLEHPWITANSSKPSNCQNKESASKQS

Aurora kinase B [1] = molecular target: T2, Aurora kinase B (Homo sapiens, UniProt Q96GD4); assay: Binding affinity to Aurora kinase B catalytic domain by competition binding assay
Aurora kinase B [2] = molecular target: T2, Aurora kinase B; assay: Inhibition of Aurora kinase B-mediated histone H3 Ser10 phosphorylation in human HCT116 cells after 2 hrs by sandwich ELISA; type: cell-based, HCT-116
How it was run: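 HCT-116 cells seeded 4 × 10⁴/well, 4-6 h at 37 °C, then arrested overnight (16-18 h) with nocodazole at 66 ng/mL final. Treated 2 h with nine-point 3-fold dilutions in DMSO; lysed with phosphatase inhibitor, phospho-H3 (Ser10) sandwich ELISA read at 450 nm. IC50 = 50% inhibition of phosphorylation; duplicate runs averaged.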

HCT-116 = assay: Antiproliferative activity against human HCT116 cells after 72 hrs by BrdU-based ELISA; type: functional, cell-based; details: HCT-116, 72 h
How it was run: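 HCT-116 cells in McCoy's 5A with 10% FBS and pen/strep, seeded 800 cells/well, left overnight at 37 °C, 5% CO2. Nine-point 3-fold serial dilutions in DMSO added for 72 h; BrdU colorimetric ELISA read at 450 and 690 nm. IC50 is the concentration halving proliferation; duplicate runs averaged.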

[3] = Clearance in Sprague-Dawley rat at 1 mg/kg, iv administered using PEG400/water as vehicle; type: ADME, organism-based; set-up: dose 1 mg/kg, route intravenous; details: in vivo
How it was run: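 SD rats fasted overnight, given 1 mg/kg iv in PEG400/water (3:1, v/v); three per arm. Blood into K3 EDTA at 5, 15, 30 min, 1, 2, 4, 6, 24 h, spun at 4 °C; plasma extracted with six volumes acetonitrile plus internal standard and quantified by LC-MS/MS (C8 column, formic acid/ACN gradient).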

T2 sequence (Q96GD4 whole entry, the tested form may be a part): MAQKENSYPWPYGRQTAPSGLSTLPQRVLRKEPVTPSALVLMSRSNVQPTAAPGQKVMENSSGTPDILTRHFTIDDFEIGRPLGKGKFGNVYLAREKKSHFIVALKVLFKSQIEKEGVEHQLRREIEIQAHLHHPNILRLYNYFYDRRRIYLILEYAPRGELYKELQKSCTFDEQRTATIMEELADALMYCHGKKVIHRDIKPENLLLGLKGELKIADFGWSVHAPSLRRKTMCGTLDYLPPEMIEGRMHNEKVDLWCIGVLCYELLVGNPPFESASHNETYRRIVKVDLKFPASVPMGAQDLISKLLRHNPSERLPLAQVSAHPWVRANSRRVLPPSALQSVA

SMILES | Kd (Aurora kinase A) [nM] | Kd (Aurora kinase B [1]) [nM] | IC50 (Aurora kinase B [2]) [nM] | IC50 (HCT-116) [nM] | clearance [3] [mL/min/kg]
Cc1cc(Nc2nc(Sc3ccc(NC(=O)CN4CC[C@@H](NS(C)(=O)=O)C4)cc3)nn3cccc23)n[nH]1 | 12.3 | 3.2 | 362 | 270 | –
Cc1cc(Nc2nc(Sc3ccc(NC(=O)CN4CCC(C(=O)C(C)(C)C)C4)cc3)nn3cccc23)n[nH]1 (racemic) | 16.9 | 6.1 | 44.8 | 12.5 | –
Cc1cc(Nc2nc(Sc3ccc(NC(=O)CN4CC[C@@H](OCCN5CCOCC5)C4)cc3)nn3cccc23)n[nH]1 | 11 | 6.6 | 43.4 | 17.8 | –
Cc1cc(Nc2nc(Sc3ccc(NC(=O)CN4CC[C@@H](C(=O)NC5CCC5)C4)cc3)nn3cccc23)n[nH]1 | 4.2 | 3.3 | 9.3 | 1.3 | –
Cc1cc(Nc2nc(Sc3ccc(NC(=O)CN4CC[C@@H](SC(C)(C)C)C4)cc3)nn3cccc23)n[nH]1 | 25.2 | 14.2 | 94.5 | 19.3 | –
Cc1cc(Nc2nc(Sc3ccc(NC(=O)CN4CCC(C(=O)N5CCCC5)C4)cc3)nn3cccc23)n[nH]1 (racemic) | 8.8 | 2.4 | 9 | 2.9 | –
Cc1cc(Nc2nc(Sc3ccc(NC(=O)CN4CC[C@@H](S(=O)(=O)C(C)(C)C)C4)cc3)nn3cccc23)n[nH]1 | 4 | 4.3 | 28.6 | 9.2 | –
Cc1cc(Nc2nc(Sc3ccc(NC(=O)CN4CC[C@@H]([S+]([O-])C(C)(C)C)C4)cc3)nn3cccc23)n[nH]1 (stereo partly drawn) | 2.8 | 3.1 | 11.9 | 3.4 | –
Cc1cc(Nc2nc(Sc3ccc(NC(=O)CN4CC[C@@H](OCCCN5CCOCC5)C4)cc3)nn3cccc23)n[nH]1 | 5.1 | 3.7 | 27.1 | 10.8 | –
Cc1cc(Nc2nc(Sc3ccc(NC(=O)CN4CC[C@@H](NC(=O)C(C)C)C4)cc3)nn3cccc23)n[nH]1 | 13.1 | 5.7 | 114 | 46.5 | –
Cc1cc(Nc2nc(Sc3ccc(NC(=O)CN4CC[C@@H](C(=O)NCC(F)(F)F)C4)cc3)nn3cccc23)n[nH]1 | 2.5 | 2.2 | 7 | 0.9 | 35
Cc1cc(Nc2nc(Sc3ccc(NC(=O)CN4CC[C@@H](O)C4)cc3)nn3cccc23)n[nH]1 | 10.5 | 6.6 | 103 | 74 | –
Cc1cc(Nc2nc(Sc3ccc(NC(=O)CN4CC[C@@H](C(=O)NCCN5CCOCC5)C4)cc3)nn3cccc23)n[nH]1 | 6.3 | 2.9 | 63.2 | 19 | –
Cc1cc(Nc2nc(Sc3ccc(NC(=O)CN4CC[C@H](C(=O)N5CCCC5)C4)cc3)nn3cccc23)n[nH]1 | 10.1 | 1.9 | 37.6 | 16.7 | –
Cc1cc(Nc2nc(Sc3ccc(NC(=O)CN4CC[C@@H](C(=O)N5CCC(O)CC5)C4)cc3)nn3cccc23)n[nH]1 | 4 | 3.7 | 293 | 105 | –
Cc1cc(Nc2nc(Sc3ccc(NC(=O)CN4CC[C@@H](OCCN5CCN(C)CC5)C4)cc3)nn3cccc23)n[nH]1 | 12.5 | 2.9 | 169 | 29.8 | –
Cc1cc(Nc2nc(Sc3ccc(NC(=O)CN4CC[C@@H](C(=O)N5CCCCC5)C4)cc3)nn3cccc23)n[nH]1 | 6.4 | 2.9 | 10 | 3.2 | –
Cc1cc(Nc2nc(Sc3ccc(NC(=O)CN4CC[C@@H](C(=O)N5CCCC5)C4)cc3)nn3cccc23)n[nH]1 | 6.3 | 2.5 | 6.3 | 2.2 | –
Cc1cc(Nc2nc(Sc3ccc(NC(=O)CN4CC[C@@H](C(=O)N5CCOCC5)C4)cc3)nn3cccc23)n[nH]1 | 4 | 2.6 | 14.6 | 3.9 | –
Cc1cc(Nc2nc(Sc3ccc(NC(=O)CN4CC[C@@H](OC(C)(C)C)C4)cc3)nn3cccc23)n[nH]1 | 25 | 3.6 | 8.9 | 2.6 | –
Cc1cc(Nc2nc(Sc3ccc(NC(=O)CN4CC[C@@H](C(=O)NC(C)(C)C)C4)cc3)nn3cccc23)n[nH]1 | 5.6 | 3.1 | 6.2 | 1 | 48
Cc1cc(Nc2nc(Sc3ccc(NC(=O)CN4CC[C@@H](C(=O)Nc5ccc(F)cc5)C4)cc3)nn3cccc23)n[nH]1 | 19.5 | 6.9 | 42.2 | 3.8 | –
COCCO[C@@H]1CCN(CC(=O)Nc2ccc(Sc3nc(Nc4cc(C)[nH]n4)c4cccn4n3)cc2)C1 | 11.5 | 3.1 | 6.2 | 3.1 | 62
Cc1cc(Nc2nc(Sc3ccc(NC(=O)CN4CC[C@@H](OCCO)C4)cc3)nn3cccc23)n[nH]1 | 4.5 | 1.7 | 13 | 5 | –
Cc1cc(Nc2nc(Sc3ccc(NC(=O)CN4CC[C@H](O)C4)cc3)nn3cccc23)n[nH]1 | 39 | 14.8 | 420 | 227 | –
